According to the array DNA melting data of Ke et al. (doi:10.1101/2024.01.08.574731):

Assays:
[1] = folding enthalpy; higher = less favourable; fluorescence melt of hairpins on a sequencing array, two-state fit; settings: sodium 0.088 M
Method in brief: (§1)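 Folding enthalpy and melting temperature come from bootstrapped two-state fits to Cy3 fluorescence of library hairpins carrying annealed Cy3 and quencher oligos on a sequenced MiSeq flow cell. Imaging was done in 50 mM Na-HEPES pH 8.0, 25 mM NaCl, stepping by 2.5 °C up to 60 °C, and signals were normalised to pre-quench Cy3 and to control constructs. Results of four replicates were combined by inverse variance, and fitted temperatures were raised by 9.35 °C to match UV melts.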

[2] = melting temperature; fluorescence melt of hairpins on a sequencing array, two-state fit, raised by 9.35 °C to match UV melts; settings: sodium 0.088 M
Method in brief: as §1

Sequence | folding enthalpy [1] | Tm [2]
GTCGTCGAAAGACATGAC ((((((....)))..))) | -17.4 kcal/mol | 38.5 °C
GCAGATCGAAAGATATGC (((.(((....))).))) | -36.7 kcal/mol | 54.7 °C
GCGGATCGCCGC ((((....)))) | -19.9 kcal/mol | 55.6 °C
GTTCGGGGAAACCTGAGC (.((.((....)).)).) | -20.5 kcal/mol | 32.6 °C
GTTAACGAAAGTTATAAC ((((((....)))..))) | -13.3 kcal/mol | 26.4 °C
GATCCGTGAGCGGATC ((((((....)))))) | -35.6 kcal/mol | 65.9 °C
GTCATACGAAAGTAGAC (((.(((....)))))) | -28.2 kcal/mol | 42.4 °C
GGCGCTGCGAAAGCAGCC (((..(((....)))))) | -6.28 kcal/mol | 58.1 °C
GTTCTCGCGAAAGCGAAC (((..(((....)))))) | -7.5 kcal/mol | 27.8 °C
GGGAAAGGAAACTTTTCC ((.((((....)))).)) | -27 kcal/mol | 40.6 °C
GAAACGCGAAAGCGTTC (((.(((....)))))) | -8.94 kcal/mol | 50.6 °C
GTGTGACGAAAGTCGCAC (((.(((....))).))) | -42.5 kcal/mol | 65.9 °C
GCTCCGCGAAAGCACAGC (((..((....))..))) | -8.71 kcal/mol | 31.3 °C
GATCAACCGTTGATC ((((((...)))))) | -38.1 kcal/mol | 41.1 °C
GACTTTGAAAAAAGTC ((((((....)))))) | -40.6 kcal/mol | 48.6 °C
GTTTGTCCGAAAGGAAAC (((..(((....)))))) | -18.9 kcal/mol | 35.9 °C
GGTGGTGCGAAAGCAACC (((..(((....)))))) | -15.4 kcal/mol | 53.3 °C
GCGACCGGAAACGATCGC ((((.((....)).)))) | -38.7 kcal/mol | 55 °C
GCGAGTACGAAAGTACGC (((..(((....)))))) | -12 kcal/mol | 53.1 °C
GTTCACGAAAGTGAAAAC ((((((....)))..))) | -11.7 kcal/mol | 40.5 °C
GATCTTCCCGAAGATC ((((((....)))))) | -40.8 kcal/mol | 49.4 °C
GATGTGGAAACACATC ((((((....)))))) | -35.5 kcal/mol | 57.1 °C
GCTCAGGGAAACCTGAAC (.(((((....))))).) | -17.4 kcal/mol | 37.7 °C

Sequence | folding enthalpy [1] | Tm [2]
GACAACGAAAGTTAGGTC ((((((....)))..))) | -14.6 kcal/mol | 33.7 °C
GACCAGGGAAACTTGGTC (((((.(....).))))) | -37.8 kcal/mol | 47.8 °C
GCCAGGCGAAAGCCCGGC (((.(((....))).))) | -24.5 kcal/mol | 66.2 °C
GCAGTGGGAAACCATTGC (((.(((....))).))) | -25.6 kcal/mol | 50.1 °C
GGAGTGCCGAAAGGCTCC (((..(((....)))))) | -12.2 kcal/mol | 41.9 °C
TCGAAGAAATTCGA (((((....))))) | -11.1 kcal/mol | 38.7 °C
GCACAACGAAAGTTATGC (((.(((....))).))) | -34.9 kcal/mol | 44.5 °C
GTCCGCGAAAGCGACGAC ((((((....)))..))) | -14 kcal/mol | 57.6 °C
GATCTGGGGCCAGATC ((((((....)))))) | -47.6 kcal/mol | 50.5 °C
GGTTGCGAAAGCAAGACC ((((((....)))..))) | -14.6 kcal/mol | 44.2 °C
GCTCCGCGAAAGCTTAGC (((..((....))..))) | -14.4 kcal/mol | 35.1 °C
GTTTCTGGAAACAGAAGC (.(((((....))))).) | -26.3 kcal/mol | 39.5 °C
GATCGAAACCTCGATC ((((((....)))))) | -39.6 kcal/mol | 51.3 °C
GATCAGGACACTGATC ((((((....)))))) | -45.4 kcal/mol | 56.7 °C
GGGAACGAAAGTTGGCCC ((((((....)))..))) | -14.7 kcal/mol | 32 °C
GTAGACCGAAAGGTGTAC (((.(((....))).))) | -36.3 kcal/mol | 50.8 °C
GCGAGCGTCGC ((((...)))) | -10.2 kcal/mol | 60 °C
GATCTCGCACGAGATC ((((((....)))))) | -44.6 kcal/mol | 61 °C
GATCGATAGTCGATC ((((((...)))))) | -30.3 kcal/mol | 48.7 °C
GCAGTGCCGAAAGGCTGC (((..(((....)))))) | -14.8 kcal/mol | 49.8 °C
GATCCTCATGAGGATC ((((((....)))))) | -41.1 kcal/mol | 58.4 °C
GCGTTGGCGAAAGCCCGC (((..(((....)))))) | -18.8 kcal/mol | 57.3 °C
GGTCCCACGAAAGTGACC (((..(((....)))))) | -15.8 kcal/mol | 36.8 °C

Sequence | folding enthalpy [1] | Tm [2]
GGCAGCGAAAGCTCTGCC ((((((....)))..))) | -24.5 kcal/mol | 52.4 °C
GCATGTCGAAAGACTGC (((.(((....)))))) | -35 kcal/mol | 56.1 °C
GATCACTTCCGTGATC ((((((....)))))) | -35.8 kcal/mol | 56.5 °C
GCGCTGCGAAAGCTCCGC (((..((....))..))) | -20.5 kcal/mol | 49.4 °C
GTAGCAGAAATGCTAC ((((((....)))))) | -35.4 kcal/mol | 55.9 °C
GGAGTCGAAAGACACTCC ((((((....)))..))) | -16 kcal/mol | 37.5 °C
CGGCCCGGAAACGGACCG (((.(((....))).))) | -37.7 kcal/mol | 57.6 °C
GCCAGGCGAAAGCATCGC ((.(.((....)).).)) | -8.22 kcal/mol | 36.1 °C
GTCCACACGAAAGTGGAC (((..(((....)))))) | -29.9 kcal/mol | 56.3 °C
GATCCTTTATAGGATC ((((((....)))))) | -40.2 kcal/mol | 53.4 °C
GTCTCTGGAAACAGAGGC (.(((((....))))).) | -26.2 kcal/mol | 49.5 °C
GAGGGCGCGAAAGCGCTC (((..(((....)))))) | -7.69 kcal/mol | 42.5 °C
GATTGGGGAAACCTGATC (((..((....))..))) | -18.6 kcal/mol | 30.6 °C
GAGCCGGCGAAAGCCCTC (((..(((....)))))) | -8.17 kcal/mol | 28.7 °C
GGCGCCGCGAAAGCGGCC (((..(((....)))))) | -5.39 kcal/mol | 49.1 °C
GCGATTTATCGC ((((....)))) | -28.4 kcal/mol | 68.7 °C
GTCCCTCCGAAAGGAGAC (((..(((....)))))) | -9.1 kcal/mol | 26.4 °C
GATCTCGGGCGAGATC ((((((....)))))) | -30.4 kcal/mol | 55.2 °C
GGCGTCGAAAGACCCGCC ((((((....)))..))) | -17.5 kcal/mol | 55.3 °C
GCGCTTGGAAACGAGCGC (((((.(....).))))) | -52.1 kcal/mol | 63.8 °C
GTGTCCGAAAGGACCAC ((((((....))).))) | -10.2 kcal/mol | 48.5 °C
GACTGCGGAAACGTGGTC (((..((....))..))) | -32.8 kcal/mol | 46.5 °C
GAGGCAGGAAACTGCTTC ((.((((....)))).)) | -18 kcal/mol | 47.7 °C

Sequence | folding enthalpy [1] | Tm [2]
GATCCACAGCTGGATC ((((((....)))))) | -31.7 kcal/mol | 47.6 °C
GGTATTACGAAAGTAACC (((..(((....)))))) | -13.4 kcal/mol | 27.5 °C
GGGTGTGGAAACGCACTC (.(((.(....).))).) | -24 kcal/mol | 47.9 °C
GTCAGCGGAAACGCTGGC (.(((((....))))).) | -24.6 kcal/mol | 63.7 °C
GGGTGCCGAAAGGCTCCC (((.(((....))).))) | -20.6 kcal/mol | 69.1 °C
GATCTGATGCAGATC ((((((...)))))) | -34.5 kcal/mol | 48 °C
CGTGACCGGAAACGGACG (((..(((....)))))) | -15.7 kcal/mol | 36.2 °C
GCCATCGAAAGATCAGGC ((((((....)))..))) | -24.9 kcal/mol | 37.7 °C
GCCCTACGAAAGTACGGC (((.(((....))).))) | -27.3 kcal/mol | 46.2 °C
GTCGATACGAAAGTAGAC (((..(((....)))))) | -20.3 kcal/mol | 35.8 °C
GATCCCGGAAACGAGATC ((((.((....)).)))) | -29.6 kcal/mol | 41.7 °C
GGAAACGCGAAAGCGTCC (((..(((....)))))) | -9.21 kcal/mol | 39.1 °C
GATTTGCGAAAGCAGATC (((.(((....))).))) | -32 kcal/mol | 50 °C
GATGTGAAAACATC (((((....))))) | -28.4 kcal/mol | 49 °C
GCACGTGGAAACACGTAC (.(((((....))))).) | -14.2 kcal/mol | 44.1 °C
GGCTTTACGAAAGTAGCC (((..(((....)))))) | -27.7 kcal/mol | 45.5 °C
GCGAACACGAAAGTGCGC (((..(((....)))))) | -21.2 kcal/mol | 51 °C
GGTTTCGAAAGAAATACC ((((((....)))..))) | -19.6 kcal/mol | 32.7 °C
GCGGGCCCCGC ((((...)))) | -22.2 kcal/mol | 62.2 °C
GGGATGGCGAAAGCCCCC (((..(((....)))))) | -15.7 kcal/mol | 47.3 °C
GTACAGGGAAACTTGTGC (.(((.(....).))).) | -16 kcal/mol | 27.9 °C
GTTCCGGGAAACCGGAGC (.(((((....))))).) | -22.4 kcal/mol | 53.6 °C
GCGAGGCGAAAGCCTGGC ((.((((....)))).)) | -24.8 kcal/mol | 66.5 °C
